Screening data as filed in PubChem.
Shown is part of a subset that was picked to be rich in hits.
KDM4C inh = blocks human GASC-1 (KDM4C) demethylase activity; actives 0.15% (n = 96,000); Q9H3R0; inhibition, % at 12.5 µM; GST-KDM4C 2-372, H3K9me3 peptide, LANCE TR-FRET; AID 720574;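 active = mean replicate inhibition above about 25%, with at least 55% of replicates also reaching it, limit read from the data, passing the limit was not always enough; inconclusive = only one of those two conditions met; inactive = neither condition met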
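Assay system: GST-GASC-1 enzyme fragment 2-372 | Amount: 10 nM enzyme | Medium: HEPES buffer, pH 7.5, plus ascorbate | Reagent: H3K9me3 peptide substrate, Fe(II), 2-oxoglutarate | Doses: Single-point compound screen | Incubation: 30 min demethylation and 1 h detection at room temperature | Measured by: LANCE TR-FRET, excitation 340 nm, emissions 618 and 671 nm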
IDH1 mut inh = inhibitors of human IDH1 R132H; O75874; IDH1 R132H reductase, diaphorase/resazurin fluorescence, 60 min; inhibition, % at 10 µM; actives 0.18% (n = 70,000); AID 624101; in the data active = inhibition above about 34%; inconclusive = no clear call, values can overlap the other calls; inactive = below about 11%;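 also: 0% = DMSO and 100% = no enzyme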
Target sequence (O75874 whole entry R132H): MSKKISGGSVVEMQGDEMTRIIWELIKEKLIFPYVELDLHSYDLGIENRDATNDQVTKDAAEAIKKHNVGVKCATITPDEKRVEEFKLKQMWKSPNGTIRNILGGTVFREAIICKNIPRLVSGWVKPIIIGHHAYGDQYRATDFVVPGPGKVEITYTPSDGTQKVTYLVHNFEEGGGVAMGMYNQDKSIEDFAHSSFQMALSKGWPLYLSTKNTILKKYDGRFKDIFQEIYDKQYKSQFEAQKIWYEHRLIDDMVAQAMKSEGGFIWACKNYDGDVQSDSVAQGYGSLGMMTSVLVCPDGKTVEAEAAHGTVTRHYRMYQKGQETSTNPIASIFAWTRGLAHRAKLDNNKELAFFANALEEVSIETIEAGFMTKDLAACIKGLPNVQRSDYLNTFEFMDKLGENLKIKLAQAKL
T cruzi growth-1 = blocks T. cruzi growth in NIH3T3 culture; T. cruzi beta-gal in NIH3T3, GalScreen luminescence, 90 h; inhibition, % at 8.34 µM; actives 5.9% (n = 77,000); AID 624255;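 active = mean inhibition above about 93%, with at least 55% of replicates each passing it, limit read from the data, passing the limit was not always enough; inconclusive = only one of those two conditions holds; inactive = neither condition holds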
T cruzi growth-2 = Trypanosoma cruzi proliferation inhibition; actives 72% (n = 5,600); T. cruzi beta-gal in NIH3T3, GalScreen luminescence, 90 h; shares compounds with T cruzi growth-1; inhibition, % at 8.35 µM;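 active = mean replicate inhibition above about 95% and at least 55% of replicates individually reaching it, limit read from the data; inconclusive = only one of the two criteria is met; inactive = neither criterion is met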
T cruzi growth-3 = blocks T. cruzi growth in NIH3T3 host cells. shares compounds with T cruzi growth-1. T. cruzi beta-gal in NIH3T3, GalScreen luminescence, 90 h. inhibition, % at 2.09 µM. actives 21% (n = 5,600). AID 651740;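 active = mean inhibition above about 95%, with at least 55% of replicates also reaching it, limit read from the data; inconclusive = meets just one of the two conditions; inactive = meets neither condition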;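 also: plate controls were neutral control median for no effect and positive control median for full effect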
3T3 cytotox = kills mouse NIH/3T3 fibroblasts; shares compounds with T cruzi growth-1; cytotoxicity (signal decrease), % at 8.35 µM; actives 14% (n = 5,600); NIH/3T3 viability, CellTiter-Glo ATP luminescence, 90 h;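 active = mean signal decrease across replicates above about 35% based on untreated-well scatter, with enough replicates individually passing, limit read from the data; inconclusive = no rule stated though some were filed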;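 also: 0% = median of neutral control wells and 100% = median of positive control wells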
NIH3T3 tox 2 = cytotoxicity in mouse NIH/3T3 fibroblasts | shares compounds with T cruzi growth-1 | NIH/3T3 viability, CellTiter-Glo ATP luminescence, 90 h | inhibition, % at 24.9 µM | actives 56% (n = 5,600);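 active = mean loss of cell viability signal at or above a set limit, and enough replicates individually reaching it; inconclusive = meets only the mean limit or only the replicate share; inactive = meets neither condition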;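 also: 0% = median of neutral control wells and 100% = median of positive control wells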
Active calls of the source: *.

How did COCC(=O)N1[C@@H](C#N)[C@@H](c2ccc(C#Cc3ccccc3F)cc2)[C@@H]1CO do in these assays?
KDM4C inh: 2; T cruzi growth-1: 106*; T cruzi growth-2: 89; T cruzi growth-3: 41; 3T3 cytotox: 18; NIH3T3 tox 2: 94*

What do the screens show for `CCCCCC[C@H](O)[C@@H]1C[C@@H](O)C2=C(O1)[C@@H](O)CCC2=O`?
IDH1 mut inh: -1

How did COc1ccc(C(=O)NCC(=O)Nc2ccc(C)c(Cl)c2)cc1OC do in these assays?
IDH1 mut inh: 0

How did COc1ccc(S(=O)(=O)N(C)C[C@H]2Oc3cc(-c4ccccc4OC)ccc3S(=O)(=O)N([C@H](C)CO)C[C@H]2C)cc1 do in these assays?
KDM4C inh: -3; IDH1 mut inh: 2; T cruzi growth-1: 123*; T cruzi growth-2: 99*; T cruzi growth-3: 58; 3T3 cytotox: 21; NIH3T3 tox 2: 37*

What do the screens show for `Cc1c(Cl)cccc1NC(=O)CN(c1ccccc1Br)S(C)(=O)=O`?
IDH1 mut inh: 1

How did CN(C)CC(=O)N1[C@H](C#N)[C@H](c2ccc(C#CC3CCCCC3)cc2)[C@@H]1CO do in these assays?
KDM4C inh: 0; T cruzi growth-1: 93

Results for COc1ccccc1CNCc1cccc(OC)c1OC ?
IDH1 mut inh: 0

What do the screens show for `COc1ccc(NC(=O)Nc2ccc3c(c2)C(=O)N([C@@H](C)CO)C[C@@H](C)[C@H](CN(C)Cc2ccc(C(F)(F)F)cc2)O3)cc1`?
KDM4C inh: -1; IDH1 mut inh: 3; T cruzi growth-1: 111*; T cruzi growth-2: 104*; T cruzi growth-3: -7; 3T3 cytotox: inconclusive; NIH3T3 tox 2: 97*

How did CC1Cc2ccc(F)cc2CN1C(=O)c1ccc(COc2ccccc2Br)o1 (stereo not given) do in these assays?
IDH1 mut inh: 0

Results for CC(C)CC#Cc1ccc([C@H]2[C@H](CO)N3CCCCN(C(=O)c4ccc5c(c4)OCO5)C[C@@H]23)cc1 ?
KDM4C inh: -1; T cruzi growth-1: 84

What do the screens show for `CC1CC(=O)C2C(O)(C1)CC(O)C13OC21C(=O)c1cccc(O)c1C3O` (stereo not given)?
IDH1 mut inh: 0

How did Cc1ccccc1S(=O)(=O)N1CC[C@@H]2[C@H]1c1cc(-c3ccccc3F)ccc1N[C@@H]2CO do in these assays?
KDM4C inh: 0; T cruzi growth-1: -11

Results for CCOC(=O)CSc1nc2ccc(Br)cc2c(=O)n1-c1ccccc1OC ?
IDH1 mut inh: 0

How did COc1ccc(CN2C(=O)C(O)(CC(=O)c3ccco3)c3ccccc32)cc1OC (stereo not given) do in these assays?
IDH1 mut inh: 0

Results for Cn1c(SCC(=O)c2ccc(Cl)cc2Cl)nnc1-c1cccnc1 ?
IDH1 mut inh: 1

What do the screens show for `O=C(C[C@H]1CC[C@@H]2[C@H](COC[C@H](O)CN2C(=O)Nc2ccc(Cl)c(Cl)c2)O1)NCc1ccc(F)cc1`?
KDM4C inh: 3; T cruzi growth-1: 39

What do the screens show for `CCCN(C)C[C@@H]1Oc2cc(C#Cc3ccccc3)ccc2S(=O)(=O)N([C@H](C)CO)C[C@@H]1C`?
KDM4C inh: -3; IDH1 mut inh: 1; T cruzi growth-1: 44

Results for C[C@@H]1CCCCO[C@H](CN(C)C(=O)Nc2ccc(C(F)(F)F)cc2)[C@@H](C)CN([C@@H](C)CO)C(=O)c2cc(NC(=O)NC3CCCCC3)ccc2O1 ?
KDM4C inh: -2; T cruzi growth-1: 121*; T cruzi growth-2: 105*; T cruzi growth-3: 115*; 3T3 cytotox: -1; NIH3T3 tox 2: 18

What do the screens show for `CN(C)C(=O)c1cccc(-c2ccc3c(c2)[C@H]2[C@H](CCN2C(=O)C2CC2)[C@H](CO)N3)c1`?
KDM4C inh: 1; T cruzi growth-1: 99*; T cruzi growth-2: 105*; T cruzi growth-3: 71; 3T3 cytotox: -19; NIH3T3 tox 2: -6

What do the screens show for `N#C[C@@H]1[C@@H](c2ccc(-c3ccc(F)cc3)cc2)[C@@H](CO)N1C(=O)Cc1ccccc1`?
KDM4C inh: -2; IDH1 mut inh: 0; T cruzi growth-1: 39

How did C/C=C/c1ccc([C@H]2[C@@H](CO)N3CCCCN(C(=O)C4CCCC4)C[C@@H]23)cc1 do in these assays?
KDM4C inh: 1; T cruzi growth-1: 107*; T cruzi growth-2: 108*; T cruzi growth-3: 86; 3T3 cytotox: 1; NIH3T3 tox 2: 5

How did CN(C)CCCN1C(=O)C(=O)C(C(=O)c2ccco2)C1c1cccc([N+](=O)[O-])c1 (stereo not given) do in these assays?
IDH1 mut inh: 1

Results for C[C@H]1CCCCO[C@H](CN(C)C(=O)Cc2ccccc2)[C@@H](C)CN([C@@H](C)CO)C(=O)c2cc(NC(=O)Nc3ccccc3)ccc2O1 ?
KDM4C inh: 0; IDH1 mut inh: 0; T cruzi growth-1: 99*; T cruzi growth-2: 109*; T cruzi growth-3: 52; 3T3 cytotox: 28; NIH3T3 tox 2: 8

What do the screens show for `OC[C@H]1[C@H](c2ccc(-c3cccnc3)cc2)[C@@H]2CN(Cc3ccccn3)CCCCN12`?
KDM4C inh: 1; T cruzi growth-1: inconclusive; T cruzi growth-2: 106*; T cruzi growth-3: 68; 3T3 cytotox: -9; NIH3T3 tox 2: -3

Results for C[C@H]1CN([C@@H](C)CO)S(=O)(=O)c2ccc(-c3ccncc3)cc2O[C@H]1CN(C)Cc1ccccn1 ?
KDM4C inh: 1; T cruzi growth-1: 103*; T cruzi growth-2: 97*; T cruzi growth-3: 86; 3T3 cytotox: 0; NIH3T3 tox 2: 28*
